Test [1] is described as follows: Selectivity ratio of IC50 for human purine nucleoside phosphorylase to IC50 for Schistosoma mansoni purine nucleoside phosphorylase.
The nature of test [2]: Inhibition of Schistosoma mansoni purine nucleoside phosphorylase. The method, boiled down:
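Coupled spectrophotometric assay with 5 nM SmPNP (as monomer) in 50 mM potassium phosphate, pH 7.4, with 10 uM inosine and xanthine oxidase 40 milliunits/mL. Uric acid formation read at 293 nm, 25°C, in triplicate. IC50 obtained from rates at six or more inhibitor concentrations. Values are means of at least three independent experiments.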

In test [3] the target is T1, Purine nucleoside phosphorylase (Homo sapiens, UniProt P00491).
T1 sequence (P00491 whole entry): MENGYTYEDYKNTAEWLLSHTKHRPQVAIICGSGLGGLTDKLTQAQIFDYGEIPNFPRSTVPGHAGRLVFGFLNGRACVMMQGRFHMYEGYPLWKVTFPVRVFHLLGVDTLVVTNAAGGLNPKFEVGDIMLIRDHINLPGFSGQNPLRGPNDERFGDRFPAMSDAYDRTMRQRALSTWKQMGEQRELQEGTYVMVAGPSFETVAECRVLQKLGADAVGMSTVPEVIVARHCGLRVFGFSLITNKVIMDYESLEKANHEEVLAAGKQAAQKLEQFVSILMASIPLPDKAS
The test is described as follows: Inhibition of human purine nucleoside phosphorylase.

`O=c1nc[nH]c2c([C@H]3O[C@@H](CO)[C@H](O)[C@@H]3O)[nH]nc12`: in test [1], the Ratio IC50 came to 6.4. For the same compound, the IC50 – broadly, the concentration at which inhibition is half-maximal – was found to be 47 µM in test [2] and 300 µM in test [3].
For `Nc1nc2c(Cc3ccncc3)c[nH]c2c(=O)[nH]1` the same measures were 0.033, 3 µM and 0.1 µM.
For `Nc1nc2c(Cc3cccnc3)c[nH]c2c(=O)[nH]1` [PELDESINE], the Ratio IC50 in test [1] is 0.25. Also, the IC50 in test [2] was found to be 0.8 µM; in test [3] it was 0.2 µM.
Regarding `Nc1nc2c(Cc3ccc(OCc4ccccc4)cc3)c[nH]c2c(=O)[nH]1`, in test [1], the Ratio IC50 was 0.6. Further, the IC50 in test [2] was 0.5 µM; in test [3], 0.3 µM.
Take `CC(C)c1ccc(Cc2c[nH]c3c(=O)[nH]c(N)nc23)cc1`: in test [1], the Ratio IC50 was found to be 1.8. For the same compound, the results for the IC50 in test [2] and in test [3] were 0.15 µM and 0.27 µM, respectively.
Regarding `Nc1nc2c(Cc3ccccn3)c[nH]c2c(=O)[nH]1`, the Ratio IC50 in test [1] came out at 0.003. Besides, the half-inhibitory concentration (IC50) was found to be 7 µM in test [2] and 0.023 µM in test [3].
For `Nc1ncnc2c1ccn2[C@H]1O[C@@H](CO)[C@H](O)[C@@H]1O` the same measures were 1.5, 200 µM and 300 µM.
In the case of `Nc1nc2c(Cc3ccccc3)c[nH]c2c(=O)[nH]1`, in test [2], the midpoint of inhibition, the IC50, lay at 1.4 µM.
Take `Nc1nc2c(Cc3cccc(Cl)c3)c[nH]c2c(=O)[nH]1`: the Ratio IC50 in test [1] came out at 0.1. The IC50 came to 0.5 µM in test [2] and 0.05 µM in test [3].
For `Nc1nc2c(ccn2[C@H]2O[C@@H](CO)[C@H](O)[C@@H]2O)c(=S)[nH]1` the same measures were 3.3, 95 µM and 315 µM.

(Values after ChEMBL document CHEMBL1157547, “Structural basis for selective inhibition of purine nucleoside phosphorylase from Schistosoma mansoni: kinetic and structural studies” (Bioorg Med Chem, 2010).)
